# According to ChEMBL document CHEMBL4513216, “Probing the Open Global Health Chemical Diversity Library for Multistage-Active Starting Points for Next-Generation Antimalarials” (ACS Infect Dis, 2020):
# Test: Toxicity liver stage against HepG2, at 10uM
# Format: cell-based
# Design: test concentration 10 uM, cell line HepG2-A16-CD81EGFP
# Conditions: human, HepG2-A16-CD81EGFP cells; read-out: INHIBITION
# Outline: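 Uninfected HepG2-A16-CD81EGFP cells, 3 × 10^3 per well, 1536-well, plated on prespotted compound at 10 μM final, parasite-free screening media added to match infected plates; puromycin 10 μM positive, DMSO 0.5% negative; run in parallel with 48 h PbLuc assay at 37 °C, 5% CO2; viability by CellTiter-Glo luminescence, normalized to controls.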
row,Structure (SMILES),cytotoxicity at 10 µM
1,O[C@H]1CC[C@@H](Cc2cc(-c3ccccc3)on2)O[C@@H]1CNCC1CC1,-6.21%
2,CC(=O)N1CC(c2ncn(C(C)C)n2)c2cc(C(=O)NC(C)C)ccc21 (stereo unspecified),8.22%
3,O=C(c1ccco1)N1CCc2onc(CN3CCCC3)c2C1,4.38%
4,O=C(c1ccccn1)N1CC[C@H]2C(=O)N(c3ccsc3)CCO[C@H]2C1,11.6%
5,Cc1cnc(C(=O)N2CCC3(CC2)C(=O)NCCN3CC(C)C)cn1,8.52%
6,c1cc([C@H]2C[C@@H]3CCN(Cc4nccs4)C[C@H]3O2)ncn1,-150%
7,O=C(O)Cn1nc(-c2ccccc2F)ccc1=O,2.87%
8,COC(=O)C(CCSC)NC(=O)Cc1c(C)nn(-c2ccccc2)c1C (stereo unspecified),-4.31%
9,Nc1nc(N2CCCCC2)ncc1C(=O)NCc1ccc(F)c(Cl)c1,-17.2%
10,COc1ccc(-c2nnsc2C(=O)N2CCSCC2)cc1,-1.17%
11,O=C(COCC(=O)N(c1ccccc1)c1ccccc1)N1CCCCC1,2.33%
12,CCc1c(C)nn2c(O)cc(C3CCN(C(=O)C4CC4)C3)nc12 (stereo unspecified),1.97%
13,CN(C)c1cc(C2CCN(C(=O)c3cnn(C)c3)CC2)ccn1,0.075%
14,CC(C)N1CCC(c2n[nH]cc2-c2ccnc(N)c2)C1 (stereo unspecified),2.16%
15,C1CC(CN2CCCCC2C2OCCO2)C1 (stereo unspecified),-12.8%
16,Cc1cc(N(Cc2cccs2)C2CC2)n2nc(C(F)(F)F)nc2n1,-2.1%
17,N#CCCCS(=O)(=O)NC1(c2ccc(F)cc2)CC1,2.9%
18,OC(c1cnn(-c2ccccc2)c1)C(F)(F)F (stereo unspecified),-3.75%
19,Cc1nn(C)c(C)c1CCC(=O)NCC1(C(N)=O)CCOCC1,7.75%
20,CCC(C#N)NC(=O)c1sccc1OC (stereo unspecified),1.88%
21,COc1cccc(CC2CCCN2Cc2nccn2C)c1 (stereo unspecified),-6.16%

row,Structure (SMILES),cytotoxicity at 10 µM
1,COCC1CCCN(c2cncc(OCc3ccccc3)n2)C1 (stereo unspecified),-4.08%
2,COC(=O)CC(NC(=O)CCn1cccn1)c1ccc(C)cc1 (stereo unspecified),3.28%
3,Cc1cc(C)cc(C(C)NCc2nnc(C)s2)c1 (stereo unspecified),-5.77%
4,COc1cc(CNC(=O)COC2CCCCC2)ccc1O,6.81%
5,COCCN(CC(F)F)c1cc(COC)nc2ncnn12,9.08%
6,CC(C)(C)C(NC(=O)CCS(C)(=O)=O)c1ccc(F)cc1F (stereo unspecified),-0.189%
7,Cc1noc(NCc2ccc(F)cc2)n1,-5.92%
8,Cc1cc(C2CCCN(Cc3ncc(C(C)C)o3)C2)n[nH]1 (stereo unspecified),4.29%
9,Cc1cn(CC(=O)NC2CCC(C(=O)O)CC2)c2ccccc12 (stereo unspecified),-0.214%
10,CN(C)c1cccc(C2CCCN2Cc2nnnn2C2CC2)c1 (stereo unspecified),5.15%
11,COc1cc(CNCCc2cc(F)cc3c2OCOC3)cc(OC)c1,-1.51%
12,Cc1ccc(CN(C)C(=O)c2cccc(NC(N)=O)c2)o1,14.2%
13,O=C(NS(=O)(=O)c1cnn(-c2ccccc2F)c1)c1ccco1,-8.86%
14,Cc1ccc(N(C)Cc2nnnn2C2CC2)c(C)c1,8.81%
15,Cc1cc(NC(=O)CSc2nc(=O)ccn2C(C)C)no1,0.841%
16,COC(=O)CCCNC(=O)Nc1ccccc1OC,6.45%
17,N#Cc1cc(F)ccc1Cn1cnc(C2CCC2)cc1=O,-5.32%
18,CCc1nc(CC(=O)NCC2(C(N)=O)CCOCC2)cs1,-9.92%
19,CCS(=O)(=O)N1CCCn2c(nc(CN3CCCC3)cc2=O)C1,1.88%
20,CN(C)[C@@H]1CCN(S(C)(=O)=O)[C@H]1Cc1ccccc1,11.7%
21,CN1Cc2ccccc2CC2(CCN(C(=O)N3CCOCC3)CC2)C1=O,1.02%

row,Structure (SMILES),cytotoxicity at 10 µM
1,CCN1Cc2ccccc2CC2(CCN(C)CC2)C1=O,14.3%
2,CCOc1ccc(OCc2nc3c(c(=O)[nH]2)CCNC3)cc1,8.55%
3,OC1(CN2CCCC2)COCCN(c2nnc(-c3ccccc3)s2)C1 (stereo unspecified),-10.1%
4,CC1(C)CN(S(=O)(=O)N2CCOCC2)CC1c1ccccc1 (stereo unspecified),1.69%
5,COc1ccc(NC(=O)c2ccc(CN3CC[C@H](O)C3)cc2)c(OC)n1,6.21%
6,Cc1ccc([C@@H]2CN(C(=O)c3cc[nH]c3)C[C@H]2NC(=O)C2CC2)cc1,-7.59%
7,CCc1nc(CN(C)C(=O)c2cc(NC(C)=O)ccc2Cl)no1,-1.71%
8,Cc1ccc(OC2(C(=O)O)CCN(C(=O)c3ccsc3)CC2)cn1,-4.09%
9,COC(=O)c1cc2n(n1)CCCN(C(=O)Cc1c[nH]c3ccccc13)C2,2.61%
10,CCOC(=O)N1CCC(NCC2CCN(c3cnn(C)c(=O)c3)C2)CC1 (stereo unspecified),8.39%
11,Oc1ccc(CCC2CCCCN2Cc2noc(C3CC3)n2)cc1 (stereo unspecified),0.55%
12,CCCN(CCO)C(=O)C1CCC(=O)N(Cc2ccc(Cl)cc2)C1 (stereo unspecified),10.4%
13,Cc1cc2nc(-c3ccccc3)cc(NCC3CCCOC3)n2n1 (stereo unspecified),-3.54%
14,CCCOCC(=O)N1CCc2c(cccc2S(=O)(=O)N2CCOCC2)C1,2.71%
15,COCc1cc(N(C)CCc2c(C)n[nH]c2C)ncn1,0.681%
16,CCn1ncc2[nH]c(-c3cc(OC)c(OC)cc3OC)nc21,-2.61%
17,COCc1cc(NCCc2ccccn2)n2nccc2n1,-0.464%
18,Cc1nc(CN2CCCC(NCc3ccc(Cl)s3)C2)no1 (stereo unspecified),-3.18%
19,Cc1cc(C)c(CNC(=O)N(C)Cc2ccoc2)c(=O)[nH]1,-6.02%
20,Cc1nc(C)n(CC2CN(Cc3ccccc3OC(C)C)CCO2)n1 (stereo unspecified),-0.248%
21,CN(CC(=O)NC1CCOCC1)C1CCCN(c2cccnn2)C1 (stereo unspecified),-8.97%

row,Structure (SMILES),cytotoxicity at 10 µM
1,Cc1ccccc1C1CCCN1Cc1ccc(S(=O)(=O)N(C)C)o1 (stereo unspecified),-3.42%
2,Cc1ccc(-c2nc(CN3CCC(N4CCNC4=O)CC3)co2)cc1,-7.73%
3,Cc1nn(C)c(C)c1C1CCCN1CC(=O)NCc1ccccn1 (stereo unspecified),0.702%
4,CCCOc1cccc(C(=O)N2CCCC(n3cncn3)C2)c1 (stereo unspecified),-4.39%
5,Nc1ncnc2nc(C3CCCCN3)ccc12 (stereo unspecified),5.74%
6,Cc1noc(C)c1CN1CC[C@@H]2O[C@@H](COCC3CC3)CC[C@@H]21,6.46%
7,CN(C)C[C@H]1OC[C@@H]2CCN(S(=O)(=O)c3ccccc3)C[C@@H]21,1.44%
8,COc1ccc(CN2CCC3(CC2)CN(c2ccccn2)CCO3)cc1,2.87%
9,Cc1nc(CN2CCOCC3(CCN(c4ncccn4)C3)C2)cs1 (stereo unspecified),-22.8%
10,CN(C)C(=O)CN1CC[C@]2(CN(CC3CC3)C[C@H]2c2ccccc2)C1=O,1.46%
11,COc1ccc(CN2CCO[C@@H]3C[C@@H](C(=O)NC(C)C)C[C@H]32)cc1,8.31%
12,CCN1CCC(c2nc3ccc(NC(C)C)cn3n2)CC1,-22.3%
13,Cc1ccc(NCc2cn3c(n2)CN(Cc2ccoc2)CC3)nn1,9.43%
14,O=C(c1ccc(F)cc1)N1CCC2(CCCN2CC2CC2)CC1,5.05%
15,O=C(c1cc[nH]n1)N1CC[C@@H]2CN(Cc3ccncc3)S(=O)(=O)[C@@H]2CC1,10.5%
16,COCCC(=O)N1C[C@H]2CN(Cc3cccc(C)n3)C(=O)[C@H]2C1,4.4%
17,CC(C)n1nc(CN2CCCCC2)c2c1CN(C(=O)c1ccno1)C2,4.19%
18,O=C([C@@H]1C[C@@H]2CCN(Cc3ccoc3)C[C@H]2O1)N1CCCC1,-101%
